Tested on: HEK-293T
Assay: Multiplex assay against HEK293T;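 for Population Tubulin-Different-Phenotype (%): share of the cells with healthy nuclei that show this phenotype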
Assay type: toxicity, cell-based
Settings: human
Summary of the method: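 Cells were classed with CellPathfinder machine-learning gating, first as Hoechst high-intensity objects or normal cells, then (normal cells) as healthy, pyknosed or fragmented nuclei, and finally (pyknosed cells) as mitotic or apoptotic. Staining of live cells at seeding used Hoechst33342, BioTracker Green Microtubule Cytoskeleton Dye, MitoTracker Red and Annexin V Alexa Fluor 680, with imaging on a CQ1 microscope at 37°C and 5% CO2 after compound addition. Tubulin, mitochondrial-mass and membrane-permeability phenotypes are per cents of healthy-nucleus cells.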

[1] = 12 h, 1 µM, compound concentration 1 uM, replicate 1
[2] = 12 h, 1 µM, compound concentration 1 uM, replicate 2
[3] = 12 h, 10 µM, compound concentration 10 uM, replicate 1
[4] = 12 h, 10 µM, compound concentration 10 uM, replicate 2
[5] = 24 h, 1 µM, compound concentration 1 uM, replicate 1
[6] = 24 h, 1 µM, compound concentration 1 uM, replicate 2
[7] = 24 h, 10 µM, compound concentration 10 uM, replicate 1
[8] = 24 h, 10 µM, compound concentration 10 uM, replicate 2
[9] = 48 h, 1 µM, compound concentration 1 uM, replicate 1
[10] = 48 h, 1 µM, compound concentration 1 uM, replicate 2
[11] = 48 h, 10 µM, compound concentration 10 uM, replicate 1
[12] = 48 h, 10 µM, compound concentration 10 uM, replicate 2

Compound: CC(C)[C@H](CO)Nc1nc(Nc2cccc(Cl)c2)c2ncn(C(C)C)c2n1 [PURVALANOLA]
- Population Apoptotic (%) [1]: 48%
- Population Fragmented Nuclei (%) [1]: 8%
- Population Healthy Nuclei (%) [1]: 37%
- Population Hoechst High Intensity Objects (%) [1]: 13%
- Population Membrane Permeable-Phenotype (%) [1]: 5%
- Population Mitochondria Different-Phenotype (%) [1]: 85%
- Population Mitotic Cells (%) [1]: 51%
- Population Normal (%) [1]: 86%
- Population Pyknosed Nuclei (%) [1]: 54%
- Population Tubulin-Different-Phenotype (%) [1]: 53%
- Total Cell Count [1]: 256
- Population Apoptotic (%) [2]: 19%
- Population Fragmented Nuclei (%) [2]: 6%
- Population Healthy Nuclei (%) [2]: 43%
- Population Hoechst High Intensity Objects (%) [2]: 3%
- Population Membrane Permeable-Phenotype (%) [2]: 7%
- Population Mitochondria Different-Phenotype (%) [2]: 33%
- Population Mitotic Cells (%) [2]: 80%
- Population Normal (%) [2]: 96%
- Population Pyknosed Nuclei (%) [2]: 50%
- Population Tubulin-Different-Phenotype (%) [2]: 32%
- Total Cell Count [2]: 201
- Population Apoptotic (%) [3]: 73%
- Population Fragmented Nuclei (%) [3]: 7%
- Population Healthy Nuclei (%) [3]: 27%
- Population Hoechst High Intensity Objects (%) [3]: 12%
- Population Membrane Permeable-Phenotype (%) [3]: 2%
- Population Mitochondria Different-Phenotype (%) [3]: 97%
- Population Mitotic Cells (%) [3]: 26%
- Population Normal (%) [3]: 87%
- Population Pyknosed Nuclei (%) [3]: 64%
- Population Tubulin-Different-Phenotype (%) [3]: 98%
- Total Cell Count [3]: 324
- Population Apoptotic (%) [4]: 53%
- Population Fragmented Nuclei (%) [4]: 6%
- Population Healthy Nuclei (%) [4]: 18%
- Population Hoechst High Intensity Objects (%) [4]: 7%
- Population Membrane Permeable-Phenotype (%) [4]: 5%
- Population Mitochondria Different-Phenotype (%) [4]: 82%
- Population Mitotic Cells (%) [4]: 46%
- Population Normal (%) [4]: 92%
- Population Pyknosed Nuclei (%) [4]: 75%
- Population Tubulin-Different-Phenotype (%) [4]: 97%
- Total Cell Count [4]: 198
- Population Apoptotic (%) [5]: 42%
- Population Fragmented Nuclei (%) [5]: 14%
- Population Healthy Nuclei (%) [5]: 36%
- Population Hoechst High Intensity Objects (%) [5]: 11%
- Population Membrane Permeable-Phenotype (%) [5]: 4%
- Population Mitochondria Different-Phenotype (%) [5]: 75%
- Population Mitotic Cells (%) [5]: 57%
- Population Normal (%) [5]: 88%
- Population Pyknosed Nuclei (%) [5]: 49%
- Population Tubulin-Different-Phenotype (%) [5]: 53%
- Total Cell Count [5]: 295
- Population Apoptotic (%) [6]: 14%
- Population Fragmented Nuclei (%) [6]: 4%
- Population Healthy Nuclei (%) [6]: 63%
- Population Hoechst High Intensity Objects (%) [6]: 3%
- Population Membrane Permeable-Phenotype (%) [6]: 3%
- Population Mitochondria Different-Phenotype (%) [6]: 26%
- Population Mitotic Cells (%) [6]: 85%
- Population Normal (%) [6]: 96%
- Population Pyknosed Nuclei (%) [6]: 31%
- Population Tubulin-Different-Phenotype (%) [6]: 36%
- Total Cell Count [6]: 244
- Population Apoptotic (%) [7]: 75%
- Population Fragmented Nuclei (%) [7]: 6%
- Population Healthy Nuclei (%) [7]: 31%
- Population Hoechst High Intensity Objects (%) [7]: 12%
- Population Membrane Permeable-Phenotype (%) [7]: 2%
- Population Mitochondria Different-Phenotype (%) [7]: 98%
- Population Mitotic Cells (%) [7]: 24%
- Population Normal (%) [7]: 87%
- Population Pyknosed Nuclei (%) [7]: 61%
- Population Tubulin-Different-Phenotype (%) [7]: 96%
- Total Cell Count [7]: 375
- Population Apoptotic (%) [8]: 69%
- Population Fragmented Nuclei (%) [8]: 4%
- Population Healthy Nuclei (%) [8]: 19%
- Population Hoechst High Intensity Objects (%) [8]: 9%
- Population Membrane Permeable-Phenotype (%) [8]: 5%
- Population Mitochondria Different-Phenotype (%) [8]: 94%
- Population Mitotic Cells (%) [8]: 30%
- Population Normal (%) [8]: 90%
- Population Pyknosed Nuclei (%) [8]: 75%
- Population Tubulin-Different-Phenotype (%) [8]: 97%
- Total Cell Count [8]: 200
- Population Apoptotic (%) [9]: 49%
- Population Fragmented Nuclei (%) [9]: 18%
- Population Healthy Nuclei (%) [9]: 42%
- Population Hoechst High Intensity Objects (%) [9]: 13%
- Population Membrane Permeable-Phenotype (%) [9]: 3%
- Population Mitochondria Different-Phenotype (%) [9]: 46%
- Population Mitotic Cells (%) [9]: 50%
- Population Normal (%) [9]: 86%
- Population Pyknosed Nuclei (%) [9]: 40%
- Population Tubulin-Different-Phenotype (%) [9]: 38%
- Total Cell Count [9]: 347
- Population Apoptotic (%) [10]: 13%
- Population Fragmented Nuclei (%) [10]: 7%
- Population Healthy Nuclei (%) [10]: 77%
- Population Hoechst High Intensity Objects (%) [10]: 4%
- Population Mitochondria Different-Phenotype (%) [10]: 12%
- Population Mitotic Cells (%) [10]: 86%
- Population Normal (%) [10]: 95%
- Population Pyknosed Nuclei (%) [10]: 15%
- Population Tubulin-Different-Phenotype (%) [10]: 26%
- Total Cell Count [10]: 414
- Population Apoptotic (%) [11]: 85%
- Population Fragmented Nuclei (%) [11]: 8%
- Population Healthy Nuclei (%) [11]: 50%
- Population Hoechst High Intensity Objects (%) [11]: 12%
- Population Mitochondria Different-Phenotype (%) [11]: 99%
- Population Mitotic Cells (%) [11]: 14%
- Population Normal (%) [11]: 87%
- Population Pyknosed Nuclei (%) [11]: 41%
- Population Tubulin-Different-Phenotype (%) [11]: 99%
- Total Cell Count [11]: 366
- Population Apoptotic (%) [12]: 89%
- Population Fragmented Nuclei (%) [12]: 6%
- Population Healthy Nuclei (%) [12]: 38%
- Population Hoechst High Intensity Objects (%) [12]: 5%
- Population Membrane Permeable-Phenotype (%) [12]: 2%
- Population Mitochondria Different-Phenotype (%) [12]: 94%
- Population Mitotic Cells (%) [12]: 10%
- Population Normal (%) [12]: 94%
- Population Pyknosed Nuclei (%) [12]: 55%
- Population Tubulin-Different-Phenotype (%) [12]: 94%
- Total Cell Count [12]: 190

Compound: CCOc1ccn(-c2ccc(F)cc2)c(=O)c1C(=O)Nc1ccc(Oc2ccnc(N)c2Cl)c(F)c1 [BMS-777607]
- Population Apoptotic (%) [1]: 25%
- Population Fragmented Nuclei (%) [1]: 14%
- Population Healthy Nuclei (%) [1]: 67%
- Population Hoechst High Intensity Objects (%) [1]: 10%
- Population Membrane Permeable-Phenotype (%) [1]: 6%
- Population Mitochondria Different-Phenotype (%) [1]: 10%
- Population Mitotic Cells (%) [1]: 75%
- Population Normal (%) [1]: 89%
- Population Pyknosed Nuclei (%) [1]: 17%
- Population Tubulin-Different-Phenotype (%) [1]: 22%
- Total Cell Count [1]: 624
- Population Apoptotic (%) [2]: 5%
- Population Fragmented Nuclei (%) [2]: 5%
- Population Healthy Nuclei (%) [2]: 89%
- Population Hoechst High Intensity Objects (%) [2]: 2%
- Population Mitochondria Different-Phenotype (%) [2]: 16%
- Population Mitotic Cells (%) [2]: 95%
- Population Normal (%) [2]: 97%
- Population Pyknosed Nuclei (%) [2]: 5%
- Population Tubulin-Different-Phenotype (%) [2]: 48%
- Total Cell Count [2]: 1393
- Population Apoptotic (%) [3]: 23%
- Population Fragmented Nuclei (%) [3]: 25%
- Population Healthy Nuclei (%) [3]: 50%
- Population Hoechst High Intensity Objects (%) [3]: 15%
- Population Membrane Permeable-Phenotype (%) [3]: 4%
- Population Mitochondria Different-Phenotype (%) [3]: 3%
- Population Mitotic Cells (%) [3]: 76%
- Population Normal (%) [3]: 84%
- Population Pyknosed Nuclei (%) [3]: 25%
- Population Tubulin-Different-Phenotype (%) [3]: 3%
- Total Cell Count [3]: 432
- Population Apoptotic (%) [4]: 15%
- Population Fragmented Nuclei (%) [4]: 9%
- Population Healthy Nuclei (%) [4]: 86%
- Population Hoechst High Intensity Objects (%) [4]: 2%
- Population Membrane Permeable-Phenotype (%) [4]: 2%
- Population Mitochondria Different-Phenotype (%) [4]: 7%
- Population Mitotic Cells (%) [4]: 84%
- Population Normal (%) [4]: 97%
- Population Pyknosed Nuclei (%) [4]: 4%
- Population Tubulin-Different-Phenotype (%) [4]: 5%
- Total Cell Count [4]: 1444
- Population Apoptotic (%) [5]: 17%
- Population Fragmented Nuclei (%) [5]: 11%
- Population Healthy Nuclei (%) [5]: 76%
- Population Hoechst High Intensity Objects (%) [5]: 10%
- Population Membrane Permeable-Phenotype (%) [5]: 10%
- Population Mitochondria Different-Phenotype (%) [5]: 12%
- Population Mitotic Cells (%) [5]: 82%
- Population Normal (%) [5]: 89%
- Population Pyknosed Nuclei (%) [5]: 12%
- Population Tubulin-Different-Phenotype (%) [5]: 40%
- Total Cell Count [5]: 625
- Population Apoptotic (%) [6]: 9%
- Population Fragmented Nuclei (%) [6]: 10%
- Population Healthy Nuclei (%) [6]: 84%
- Population Hoechst High Intensity Objects (%) [6]: 6%
- Population Membrane Permeable-Phenotype (%) [6]: 12%
- Population Mitochondria Different-Phenotype (%) [6]: 4%
- Population Mitotic Cells (%) [6]: 90%
- Population Normal (%) [6]: 93%
- Population Pyknosed Nuclei (%) [6]: 4%
- Population Tubulin-Different-Phenotype (%) [6]: 70%
- Total Cell Count [6]: 1553
- Population Apoptotic (%) [7]: 25%
- Population Fragmented Nuclei (%) [7]: 18%
- Population Healthy Nuclei (%) [7]: 69%
- Population Hoechst High Intensity Objects (%) [7]: 13%
- Population Membrane Permeable-Phenotype (%) [7]: 6%
- Population Mitochondria Different-Phenotype (%) [7]: 3%
- Population Mitotic Cells (%) [7]: 74%
- Population Normal (%) [7]: 86%
- Population Pyknosed Nuclei (%) [7]: 12%
- Population Tubulin-Different-Phenotype (%) [7]: 5%
- Total Cell Count [7]: 433
- Population Apoptotic (%) [8]: 8%
- Population Fragmented Nuclei (%) [8]: 27%
- Population Hoechst High Intensity Objects (%) [8]: 2%
- Population Membrane Permeable-Phenotype (%) [8]: 5%
- Population Mitochondria Different-Phenotype (%) [8]: 1%
- Population Mitotic Cells (%) [8]: 91%
- Population Normal (%) [8]: 97%
- Population Pyknosed Nuclei (%) [8]: 2%
- Total Cell Count [8]: 2353
